# According to ChEMBL document CHEMBL1147926, “Synthetic chalcones, flavanones, and flavones as antitumoral agents: biological evaluation and structure-activity relationships” (Bioorg Med Chem, 2007):
# How the values were obtained:
# MCF7 [1] = assay: Cytotoxicity against human MCF7 cells […] in aerobic condition assessed as survival at 100 uM by sulforhodamine assay; assay type: functional; details: read-out: Activity
# Summary of the method: (§1)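 Cells kept in RPMI with L-glutamine, penicillin/streptomycin, non-essential amino acids (1% each) and 10% FBS, 37 °C, 5% CO2, 48 h; compound added from 1 mM stock in 10% DMSO to final 100 µM, 24 h exposure. TCA fixation 1 h at 4 °C, sulforhodamine B staining, Tris pH 10.0, A540. Survival = (T/C)×100 versus solvent control; duplicates, two repetitions averaged.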
# TK-10 [2] = assay: Cytotoxicity against human TK10 cells in aerobic condition assessed as survival at 100 uM by sulforhodamine assay; assay type: functional; details: read-out: Activity; summary of the method: as §1
# HT-29 [3] = assay: Cytotoxicity against human HT29 cells ATCC HTB38 in aerobic condition assessed as survival at 100 uM by sulforhodamine assay; assay type: functional; details: read-out: Activity; summary of the method: as §1
# HT-29 [4] = assay: Growth inhibition of HT29 cells by sulforhodamine assay; assay type: functional, cell-based; details: Homo sapiens
# Summary of the method: (§2)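 Cells grown in supplemented RPMI with 10% FBS at 37 °C, 5% CO2, 48 h, then exposed to increasing compound concentrations (1 mM stocks in 10% DMSO) for 24 h. Sulforhodamine B read-out after TCA fixation at A540. IC50 is the concentration halving absorbance relative to solvent control. Duplicates, at least two repetitions, means reported.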
# TK-10 [5] = assay: Growth inhibition of TK10 cells by sulforhodamine assay; assay type: functional, cell-based; details: Homo sapiens; summary of the method: as §2
# [6] = Growth inhibition of HK2 cells by sulforhodamine assay; assay type: cell-based; details: Homo sapiens, HK-2
# MCF7 [7] = assay: Growth inhibition of MCF7 cells by sulforhodamine assay; assay type: functional, cell-based; details: Homo sapiens; summary of the method: as §2
SMILES,viability at 100 µM (MCF7 [1]) [%],viability at 100 µM (TK-10 [2]) [%],viability at 100 µM (HT-29 [3]) [%],IC50 (HT-29 [4]) [µM],IC50 (TK-10 [5]) [µM],IC50 [6] [µM],IC50 (MCF7 [7]) [µM]
O=C(/C=C/c1ccc(O)cc1)c1ccccc1O,3,5,9,,,,
O=c1cc(-c2ccc(Cl)cc2)oc2ccccc12,100,74,100,,,,
CC(=O)Nc1ccc(/C=C/C(=O)c2ccccc2)cc1,24,5,3,,,,
O=C(/C=C/c1ccc(Cl)cc1)c1ccccc1O,41,3,25,45,,,
COc1ccc(/C=C/C(=O)c2ccccc2O)cc1,10,4,97,,67,23.7,
CCCCCCOc1ccc(/C=C/C(=O)c2ccccc2O)cc1,76,62,97,,,,
COc1ccc(C2CC(=O)c3ccccc3O2)cc1 (configuration not stated),2,36,100,,,,
O=c1cc(-c2ccccc2Br)oc2ccccc12,36,69,61,,,,
O=C(/C=C/c1ccc(OCc2ccccc2)cc1)c1ccccc1O,56,64,59,,,,
O=C1CC(c2ccc(OCc3ccccc3)cc2)Oc2ccccc21 (configuration not stated),76,78,69,,,,
COc1ccc(C2CC(=O)c3ccccc3O2)cc1OC (configuration not stated),81,69,68,,,,
CSc1ccc(/C=C/C(=O)c2ccccc2O)cc1,75,91,76,,,,
CSc1ccc(C(O)CC(=O)c2ccccc2O)cc1 (configuration not stated),90,100,100,,,,
CN(C)c1ccc(/C=C/C(=O)c2ccccc2O)cc1,87,76,65,,,,
CC(=O)Nc1ccc(/C=C/C(=O)c2ccccc2O)cc1,79,89,87,,,,
O=C(/C=C/c1ccc(Br)cc1)c1ccccc1,44,90,28,,,,
O=C(/C=C/c1ccccc1Br)c1ccccc1,32,2,26,,,,
CSc1ccc(/C=C/C(=O)c2ccccc2)cc1,47,0,46,,,,
Nc1ccc(/C=C/C(=O)c2ccccc2O)cc1,43,91,98,,,,
COc1ccc(OC)c(/C=C/C(=O)c2ccccc2O)c1,45,56,92,,,,
O=C(CCc1ccc(OCc2ccccc2)cc1)c1ccccc1O,89,95,100,,,,
COc1cc(O)c(C(=O)/C=C/c2ccc(OC)c(OC)c2)c(OC)c1,89,100,,,,,
O=C(/C=C/c1ccccc1)c1ccc(OCc2ccccc2)cc1O,74,72,99,,,,
O=C(/C=C/c1ccc(OCc2ccccc2)cc1)c1ccc(OCc2ccccc2)cc1O,100,92,100,,,,
CCCCOc1ccc(/C=C/C(=O)c2ccc(OCCCC)cc2O)cc1,81,79,99,,,,

SMILES,viability at 100 µM (MCF7 [1]) [%],viability at 100 µM (TK-10 [2]) [%],viability at 100 µM (HT-29 [3]) [%],IC50 (HT-29 [4]) [µM],IC50 (TK-10 [5]) [µM],IC50 [6] [µM],IC50 (MCF7 [7]) [µM]
COc1cc(/C=C/C(=O)c2ccccc2O)ccc1OCc1ccccc1,97,90,100,,,,
O=C(/C=C/c1ccc2c(c1)OCO2)c1ccccc1O,79,50,69,,,11.6,
COc1ccc(/C=C/C(=O)c2ccccc2O)cc1I,96,41,92,,,,
O=C(/C=C/c1ccc(OCc2ccccc2)c(I)c1)c1ccccc1O,81,78,100,,,,
O=C(/C=C/C=C/c1ccccc1)c1ccccc1O,84,100,,,,,
O=c1cc(-c2ccc(Br)cc2)oc2ccccc12,73,94,100,,,48,
O=C(/C=C/c1ccc([N+](=O)[O-])cc1)c1ccccc1O,43,34,94,,,,
COc1ccc(/C=C/C(=O)c2ccccc2O)cc1OC,1,2,70,,90,,95
O=C1CC(c2ccc3c(c2)OCO3)Oc2ccccc21 (configuration not stated),100,100,100,,,,
O=C(/C=C/c1ccccc1Br)c1ccc(OCc2ccccc2)cc1O,74,65,80,,,,
O=C1CC(c2ccc(Br)cc2)Oc2ccccc21 (configuration not stated),26,16,61,,,,
O=C(/C=C/c1ccccc1[N+](=O)[O-])c1ccccc1O,100,100,100,,,,
CCCCCCCCCOc1ccc(/C=C/C(=O)c2ccccc2O)cc1,86,77,98,,,,
COc1cc(O)c(C(=O)/C=C/c2ccccc2Br)c(OC)c1,82,53,87,,,,
O=C(/C=C/c1ccccc1Br)c1ccccc1O,100,3,0,,,,
COc1ccc(/C=C/C(=O)c2ccccc2O)cc1OCc1ccccc1,100,100,100,,,,
O=C(/C=C/c1ccco1)c1ccccc1O,60,48,40,,,,
O=C1CC(c2ccccc2Br)Oc2ccccc21 (configuration not stated),12,54,44,,,,
O=C(/C=C/c1ccc(Br)cc1)c1ccccc1O,43,60,71,,,33.8,
COc1ccc(-c2cc(=O)c3ccccc3o2)cc1 [4'-METHOXYFLAVONE],100,82,100,,,,
O=C(/C=C/c1ccc(Cl)cc1)c1ccccc1 [4-CHLORO CHALCONE],56,2,9,,,,
O=C1CC(c2ccccc2)Oc2ccccc21 (configuration not stated) [FLAVANONE],54,79,69,,,,
COc1ccc(/C=C/C(=O)c2c(O)cc(OC)cc2OC)cc1 [FLAVOKAWAIN A],60,71,,,,,
O=c1cc(-c2ccccc2)oc2ccccc12 [FLAVONE],57,87,90,,,,
